Laboratory results: ChEMBL document CHEMBL1156266, “Antisense oligonucleotides containing conformationally constrained 2',4'-(N-methoxy)aminomethylene and 2',4'-aminooxymethylene and 2'-O,4'-C-aminomethylene bridged nucleoside analogues show improved potency in animal models” (J Med Chem, 2010)

Experiments:
[1] = Reduction in PTEN mRNA expression in mouse bEND.3 cells after 24 hrs by qRT-PCR analysis; type: functional, cell-based; details: for IC50: BEND3, 24 h
Method in brief: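 bEnd.3 cells in DMEM/10% FBS, seeded at 1 × 10^4 cells/well the day before. Transfected 4 h at 37 °C with Lipofectin 3 μg/mL in OptiMEM, eight 1:2 dilutions (40 nM to 312.5 pM), then refed with complete medium for 24 h. PTEN RNA by qRT-PCR, normalized to cyclophilin A, as % untreated control. Triplicate plates. IC50 from sigmoidal fit, top 100%, bottom 0%.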

Mus musculus [2] = test: Reduction in PTEN mRNA expression in ip dosed BALB/c mouse liver administered twice a week for 3 weeks measured after 72 hrs of last dose by RT-PCR analysis; type: functional
Method in brief: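 Male Balb/c mice, 6-week-old, ASO in PBS ip twice weekly for 3 weeks, four dose levels. Killed 72 h after last dose. Liver homogenized in guanidine isothiocyanate buffer, RNA column-purified. PTEN RNA by fluorescence qRT-PCR, normalized to cyclophilin A. Errors are SD.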

Nucleic Acid = test: Binding affinity to mouse PTEN mRNA assessed as melting temperature at 4 uM by thermal denaturation assay; type: nucleic-acid assay
Method in brief: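 Duplex with complementary length-matched RNA; UV absorbance versus temperature curves in 100 mM Na+, 10 mM phosphate, 0.1 mM EDTA, 4 μM each strand. Tm is the average of two experiments.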

Mus musculus [3] = test: Hepatotoxicity in BALB/c mouse assessed as liver ALT level at 0.5 to 14.8 mg/kg, ip administered twice a week for 3 weeks measured after 72 hrs of last dose; type: toxicity, organism-based; set-up: dose 0.5-14.8 mg/kg, route intraperitoneal; details: in vivo
Method in brief: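 Male 6-week-old Balb/c mice dosed ip in PBS twice weekly for 3 weeks: 0.7–23 mg/kg (four levels) or 0.5–14.6/14.8 mg/kg. Killed 72 h after final dose. Plasma from cardiac-puncture blood, ALT on clinical bioanalyzer. Errors are SD.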

Mus musculus [4] = test: Toxicity in BALB/c mouse assessed as effect on liver weight at 0.5 to 14.8 mg/kg, ip administered twice a week for 3 weeks measured after 72 hrs of last dose; type: organism-based; set-up: dose 0.5-14.8 mg/kg, route intraperitoneal; details: in vivo
Method in brief: (§1)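 Male Balb/c mice, ip ASO in PBS twice weekly for 3 weeks at four dose levels. Body weight recorded before each dose. Killed 3 days after last dose. Organ weights normalized to body weight, expressed relative to the saline-treated group.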

Mus musculus [5] = test: Toxicity in BALB/c mouse assessed as effect on kidney weight at 0.5 to 14.8 mg/kg, ip administered twice a week for 3 weeks measured after 72 hrs of last dose; type: organism-based; set-up: dose 0.5-14.8 mg/kg, route intraperitoneal; details: in vivo; method in brief: as §1
Mus musculus [6] = test: Toxicity in BALB/c mouse assessed as increase in spleen weight at 0.5 to 14.8 mg/kg, ip administered twice a week for 3 weeks measured after 72 hrs of last dose; type: organism-based; set-up: dose 0.5-14.8 mg/kg, route intraperitoneal; details: in vivo; method in brief: as §1
Mus musculus [7] = test: Toxicity in BALB/c mouse assessed as effect on body weight at 0.5 to 14.8 mg/kg, ip administered twice a week for 3 weeks measured after 72 hrs of last dose; type: organism-based; set-up: dose 0.5-14.8 mg/kg, route intraperitoneal; details: in vivo; method in brief: as §1

Row | IC50 [1] [nM] | Tm (Nucleic Acid) [°C] | Structure (SMILES) | Activity [1] | ED50 (Mus musculus [2]) [mg/kg] | Activity (Mus musculus [3]) | Activity (Mus musculus [4]) | Activity (Mus musculus [5]) | Activity (Mus musculus [2]) | Activity (Mus musculus [6]) | Activity (Mus musculus [7])
1 | 34.7 | 51.3 | COCCO[C@@H]1[C@H](O)[C@@H](COP(O)(=S)O[C@H]2[C@@H](OCCOC)[C@H](n3ccc(N)nc3=O)O[C@@H]2COP(O)(=S)O[C@H]2[C@@H](O)[C@H](n3ccc(N)nc3=O)O[C@@H]2COP(O)(=S)O[C@H]2[C@@H](O)[C@H](n3cnc4c(=O)[nH]c(N)nc43)O[C@@H]2COP(O)(=S)O[C@H]2[C@@H](O)[C@H](n3cnc4c(=O)[nH]c(N)nc43)O[C@@H]2COP(O)(=S)O[C@H]2C[C@H](n3cc(C)c(=O)[nH]c3=O)O[C@@H]2COP(O)(=S)O[C@H]2[C@@H](O)[C@H](n3ccc(N)nc3=O)O[C@@H]2COP(O)(=S)O[C@H]2[C@@H](O)[C@H](n3cnc4c(N)ncnc43)O[C@@H]2COP(O)(=S)O[C@H]2[C@@H](O)[C@H](n3ccc(N)nc3=O)O[C@@H]2COP(O)(=S)O[C@H]2[C@@H](O)[C@H](n3cnc4c(=O)[nH]c(N)nc43)O[C@@H]2COP(O)(=S)O[C@H]2[C@@H](O)[C@H](n3cnc4c(N)ncnc43)O[C@@H]2COP(O)(=S)O[C@H]2C[C@H](n3cc(C)c(=O)[nH]c3=O)O[C@@H]2COP(O)(=S)O[C@H]2[C@@H](OCCOC)[C@H](n3ccc(=O)[nH]c3=O)O[C@@H]2COP(O)(=S)O[C@H]2[C@@H](OCCOC)[C@H](n3ccc(N)nc3=O)O[C@@H]2CO)O[C@H]1n1ccc(=O)[nH]c1=O (stereo not given in full) | Dose-dependent effect | > 45 |  |  |  |  |  | 
2 | 3.1 | 57.7 | CON1C[C@@]2(COP(O)(=S)O[C@H]3[C@H]4ON(OC)C[C@@]3(COP(O)(=S)O[C@H]3[C@@H](O)[C@H](n5ccc(N)nc5=O)O[C@@H]3COP(O)(=S)O[C@H]3[C@@H](O)[C@H](n5cnc6c(=O)[nH]c(N)nc65)O[C@@H]3COP(O)(=S)O[C@H]3[C@@H](O)[C@H](n5cnc6c(=O)[nH]c(N)nc65)O[C@@H]3COP(O)(=S)O[C@H]3C[C@H](n5cc(C)c(=O)[nH]c5=O)O[C@@H]3COP(O)(=S)O[C@H]3[C@@H](O)[C@H](n5ccc(N)nc5=O)O[C@@H]3COP(O)(=S)O[C@H]3[C@@H](O)[C@H](n5cnc6c(N)ncnc65)O[C@@H]3COP(O)(=S)O[C@H]3[C@@H](O)[C@H](n5ccc(N)nc5=O)O[C@@H]3COP(O)(=S)O[C@H]3[C@@H](O)[C@H](n5cnc6c(=O)[nH]c(N)nc65)O[C@@H]3COP(O)(=S)O[C@H]3[C@@H](O)[C@H](n5cnc6c(N)ncnc65)O[C@@H]3COP(O)(=S)O[C@H]3C[C@H](n5cc(C)c(=O)[nH]c5=O)O[C@@H]3COP(O)(=S)O[C@H]3[C@H]5ON(OC)C[C@@]3(COP(O)(=S)O[C@H]3[C@H]6ON(OC)C[C@@]3(CO)O[C@H]6n3cc(C)c(N)nc3=O)O[C@H]5n3cc(C)c(=O)[nH]c3=O)O[C@H]4n3cc(C)c(N)nc3=O)O[C@@H](n3cc(C)c(=O)[nH]c3=O)[C@H](O1)[C@@H]2O (stereo not given in full) | Dose-dependent effect | 8 | Non-toxic | Non-toxic | Non-toxic | Dose-dependent effect | Toxic | Non-toxic
3 |  | 48.5 | Cc1cn([C@H]2C[C@H](OP(O)(=S)OC[C@H]3O[C@@H](n4cnc5c(=O)[nH]c(N)nc54)[C@H](O)[C@@H]3OP(O)(=S)OC[C@H]3O[C@@H](n4cnc5c(=O)[nH]c(N)nc54)[C@H](O)[C@@H]3OP(O)(=S)OC[C@H]3O[C@@H](n4ccc(N)nc4=O)[C@H](O)[C@@H]3OP(O)(=S)OC[C@H]3O[C@@H](n4ccc(N)nc4=O)[C@H](O)[C@@H]3OP(O)(=S)OC[C@H]3O[C@@H](n4cc(C)c(=O)[nH]c4=O)C[C@@H]3O)[C@@H](COP(O)(=S)O[C@H]3[C@@H](O)[C@H](n4ccc(N)nc4=O)O[C@@H]3COP(O)(=S)O[C@H]3[C@@H](O)[C@H](n4cnc5c(N)ncnc54)O[C@@H]3COP(O)(=S)O[C@H]3[C@@H](O)[C@H](n4ccc(N)nc4=O)O[C@@H]3COP(O)(=S)O[C@H]3[C@@H](O)[C@H](n4cnc5c(=O)[nH]c(N)nc54)O[C@@H]3COP(O)(=S)O[C@H]3[C@@H](O)[C@H](n4cnc5c(N)ncnc54)O[C@@H]3COP(O)(=S)O[C@H]3C[C@H](n4cc(C)c(=O)[nH]c4=O)O[C@@H]3COP(O)(=S)O[C@H]3C[C@H](n4cc(C)c(=O)[nH]c4=O)O[C@@H]3COP(O)(=S)O[C@H]3[C@@H](O)[C@H](n4ccc(N)nc4=O)O[C@@H]3CO)O2)c(=O)[nH]c1=O (stereo not given in full) |  |  |  |  |  |  |  | 
